Published values from different studies.
Compare with care: the assays were run in different laboratories.
Target: Serine/threonine-protein kinase NLK (NLK, Homo sapiens, UniProt Q9UBE8)
Residues used in one study (Q9UBE8 1-527): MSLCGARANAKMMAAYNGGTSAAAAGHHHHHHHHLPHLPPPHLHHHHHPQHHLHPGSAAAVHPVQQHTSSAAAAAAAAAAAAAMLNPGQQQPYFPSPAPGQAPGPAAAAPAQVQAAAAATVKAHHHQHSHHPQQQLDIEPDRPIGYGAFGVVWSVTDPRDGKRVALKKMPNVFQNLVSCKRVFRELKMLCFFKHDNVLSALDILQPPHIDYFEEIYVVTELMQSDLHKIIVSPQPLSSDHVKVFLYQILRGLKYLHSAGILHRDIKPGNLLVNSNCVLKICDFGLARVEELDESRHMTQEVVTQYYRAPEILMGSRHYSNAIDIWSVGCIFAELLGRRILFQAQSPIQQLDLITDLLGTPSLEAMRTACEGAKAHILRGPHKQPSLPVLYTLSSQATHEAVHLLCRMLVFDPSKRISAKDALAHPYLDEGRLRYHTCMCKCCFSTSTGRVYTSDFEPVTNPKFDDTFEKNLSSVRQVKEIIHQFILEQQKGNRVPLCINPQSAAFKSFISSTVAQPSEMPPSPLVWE

SMILES	test	conditions	measurement	result
COc1cc(Cl)c(C(=O)N[C@@H](CN[C@H]2CC[C@@H](N)CC2)Cc2ccc(C#N)cc2)cc1-c1ccc(CN[C@H](C)c2ccc(C)cc2)o1	enzyme activity, inhibitor	1 µM	remaining activity	88%
Nc1ncnc2occ(-c3ccc(NC(=O)Nc4cc(C(F)(F)F)ccc4F)cc3)c12	cell-free assay	20 µM	remaining signal	19%
CC(C)(C)c1nc2c(s1)c1nc(N)ncc1c1ccc(NS(=O)(=O)c3c(F)cccc3F)c(F)c12	enzyme activity, inhibitor, radiometric	1 µM	remaining activity	91%
CNC(=O)c1cc(Oc2ccc(NC(=O)Nc3ccc(Cl)c(C(F)(F)F)c3)cc2)ccn1	enzyme activity, inhibitor	0.3 µM	inhibition	-5%
Fc1cccc(-n2cnc3c(NCc4nc5c(F)c(F)ccc5[nH]4)nc(N4CCOCC4)nc32)c1	binding, competition with immobilised ligand	10 µM	binding vs control	98%
Cn1cncc1C1=CN(c2ncnc3[nH]cnc23)CCS1	enzyme activity, inhibitor, radiometric	2 µM	inhibition	43%
C[C@H](c1ccnc(Nc2nc3ccc(-c4cc(N(C)C)ncn4)cc3[nH]2)c1)N1CCN(C(=O)CC(F)(F)F)CC1	cell-free assay, competition with immobilised ligand	0.1 µM	remaining binding	88%
O=C1NC(=O)c2cc(Nc3ccc(F)cc3)c(Nc3ccc(F)cc3)cc21	cell-free assay	0.5 µM	remaining signal	103%
CN1CC(Oc2cnc(C#N)cc2-c2ccn3nc(NC(=O)C4CC4)cc3c2)C1	enzyme activity, inhibitor	1 µM	inhibition	10%
Cc1ccc(NC(=O)c2ccc(C)c(C(F)(F)F)c2)cc1C#Cc1nn(C2CCC(O)CC2)c2ncnc(N)c12 (stereo not shown)	cell-free assay	10 µM	remaining signal	82%
Cc1ccc(Nc2nccc(N(C)c3ccc4c(C)n(C)nc4c3)n2)cc1S(N)(=O)=O	enzyme activity, inhibitor	10 µM	inhibition	67%
CSc1cccnc1N1CCN(Cc2nc3ccccc3[nH]2)CC1	binding, competition with immobilised ligand	1 µM	remaining binding	100%
CCN(CC)CCNC(=O)c1c(C)[nH]c(/C=C2\C(=O)Nc3ccc(F)cc32)c1C	enzyme activity, inhibitor	10 µM	inhibition	7%
CS(=O)(=O)c1cc(C2(NC(=O)c3cncc4c3cnn4-c3ccc(F)cc3)CC2)ccn1	cell-free assay, competition with immobilised ligand	1 µM	remaining binding	100%
N#CCCc1ccc2c(c1)-c1[nH]c3ccc([N+](=O)[O-])cc3c1CC(=O)N2	cell-free assay	0.5 µM	remaining signal	89.7%
CNC(=O)Nc1ccc2c(c1)CC[C@@]21OC(=O)N(CC(=O)N(Cc2ccc(F)cc2)[C@@H](C)C(F)(F)F)C1=O	binding, competition with immobilised ligand	1 µM	remaining binding	82%
Cc1cc(NC(=O)c2cccc3cc(-c4cccc5[nH]nc(N)c45)ccc23)ccc1F	enzyme activity, inhibitor	0.1 µM	activity vs control	97%
O=C(NCc1ncc(C(F)(F)F)cc1Cl)c1ccc2c(c1)C1(CCS(=O)(=O)CC1)[C@H](C1CC1)N2S(=O)(=O)c1ccc(F)cc1	cell-free assay, competition with immobilised ligand	1 µM	remaining binding	100%
O=C(Nc1cnn(-c2csc(C(=O)NC3COC3)c2)c1)Nc1c(F)cccc1Cl	enzyme activity, inhibitor	5 µM	remaining activity	87.4%
